Laboratory results: ChEMBL document CHEMBL5136970, “Influence of ring size in conformationally restricted ring I analogs of paromomycin on antiribosomal and antibacterial activity” (RSC Med Chem, 2021)
≈ marks a conversion by molar mass, not a printed value.

Legend:
[1] = Inhibition of human cytoplasmic ribosome Cyt 14 hybridized with Mycobacterium smegmatis ribosome assessed as inhibition of translation activity using Firefly luciferase mRNA reporter based luminescence analysis
Outline: (§1)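 Cell-free ribosomal translation assay. IC50 reported in μM ± STD, determined in duplicate or more, with fewer replicates for a few compounds where material was limited.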

[2] = Selectivity ratio of IC50 for inhibition of human mitochondrial ribosome Mit 13 hybridized with Mycobacterium smegmatis ribosome to IC50 for inhibition of Mycobacterium smegmatis wild type ribosomes
[3] = Selectivity ratio of IC50 for inhibition of human cytoplasmic ribosome Cyt 14 hybridized with Mycobacterium smegmatis ribosomes to IC50 for inhibition of Mycobacterium smegmatis wild type ribosomes
Staphylococcus aureus = experiment: Antibacterial activity against methicillin-resistant Staphylococcus aureus AG038; type: functional
Enterobacter cloacae = experiment: Antibacterial activity against Enterobacter cloacae AG290; type: functional
Pseudomonas aeruginosa = experiment: Antibacterial activity against Pseudomonas aeruginosa AG031; type: functional
Escherichia coli = experiment: Antibacterial activity against Escherichia coli AG001; type: functional
Acinetobacter baumannii = experiment: Antibacterial activity against Acinetobacter baumannii AG225; type: functional
Klebsiella pneumoniae = experiment: Antibacterial activity against Klebsiella pneumoniae AG215; type: functional
[4] = Inhibition of human mitochondrial ribosome Mit 13 hybridized with Mycobacterium smegmatis ribosome assessed as inhibition of translation activity using Firefly luciferase mRNA reporter based luminescence analysis; outline: as §1
Bacterial 70S ribosome = experiment: Inhibition of Mycobacterium smegmatis wild type ribosomes assessed as inhibition of translation activity using Firefly luciferase mRNA reporter based luminescence analysis; type: subcellular, Mycolicibacterium smegmatis
Outline: (§2)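 Cell-free ribosomal translation inhibition with IC50 reported in μM. Values were determined in duplicate or more, except for a few compounds in the mitochondrial hybrid assays, where limited material allowed fewer runs.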

[5] = Inhibition of human mitochondrial ribosome Mit 13 A1555G mutant hybridized with Mycobacterium smegmatis ribosome assessed as inhibition of translation activity using Firefly luciferase mRNA reporter based luminescence analysis; outline: as §2
[6] = Selectivity ratio of IC50 for inhibition of human mitochondrial ribosome Mit 13 A1555G mutant hybridized with Mycobacterium smegmatis ribosomes to IC50 for inhibition of Mycobacterium smegmatis wild type ribosomes

SMILES	IC50 [1] [µM]	Ratio IC50 [2]	Ratio IC50 [3]	MIC (Staphylococcus aureus) [µg/mL]	MIC (Enterobacter cloacae) [µg/mL]	MIC (Pseudomonas aeruginosa) [µg/mL]	MIC (Escherichia coli) [µg/mL]	MIC (Acinetobacter baumannii) [µg/mL]	MIC (Klebsiella pneumoniae) [µg/mL]	IC50 [4] [µM]	IC50 (Bacterial 70S ribosome) [µM]	IC50 [5] [µM]	Ratio IC50 [6]
NC[C@@H]1O[C@H](O[C@H]2[C@@H](O)[C@H](O[C@@H]3[C@@H](O)[C@H](N)C[C@H](N)[C@H]3O[C@H]3O[C@H]4[C@@H](OC[C@@H]4O)[C@H](O)[C@H]3N)O[C@@H]2CO)[C@H](N)[C@@H](O)[C@@H]1O	40	943	250	16 (≈ 25.5 µM)	32 (≈ 51 µM)	> 128	32 (≈ 51 µM)	32 (≈ 51 µM)	16 (≈ 25.5 µM)	151	0.13	–	–
NC[C@@H]1O[C@H](O[C@H]2[C@@H](O)[C@H](O[C@@H]3[C@@H](O)[C@H](N)C[C@H](N)[C@H]3O[C@H]3O[C@H]4[C@@H](OCCC[C@@H]4O)[C@H](O)[C@H]3N)O[C@@H]2CO)[C@H](N)[C@@H](O)[C@@H]1O	56	3420	789	2 (≈ 3.05 µM)	2 (≈ 3.05 µM)	64 (≈ 97.6 µM)	4 (≈ 6.1 µM)	4 (≈ 6.1 µM)	2 (≈ 3.05 µM)	243	0.071	42	592
NC[C@@H]1O[C@H](O[C@H]2[C@@H](O)[C@H](O[C@@H]3[C@@H](O)[C@H](N)C[C@H](N)[C@H]3O[C@H]3O[C@H](CO)[C@@H](O)[C@H](O)[C@H]3N)O[C@@H]2CO)[C@H](N)[C@@H](O)[C@@H]1O [PAROMOMYCIN]	37	3970	1120	2 (≈ 3.25 µM)	2 (≈ 3.25 µM)	> 128	2 (≈ 3.25 µM)	2 (≈ 3.25 µM)	1 (≈ 1.62 µM)	131	0.033	12	364
C[C@@H]1C[C@@H](O)[C@H]2O[C@H](O[C@H]3[C@H](O[C@@H]4O[C@H](CO)[C@@H](O[C@H]5O[C@@H](CN)[C@@H](O)[C@H](O)[C@H]5N)[C@H]4O)[C@@H](O)[C@H](N)C[C@@H]3N)[C@H](N)[C@@H](O)[C@@H]2O1	266	418	299	32 (≈ 48.8 µM)	32 (≈ 48.8 µM)	> 128	32 (≈ 48.8 µM)	32 (≈ 48.8 µM)	16 (≈ 24.4 µM)	372	0.89	327	367
NC[C@@H]1O[C@H](O[C@H]2[C@@H](O)[C@H](O[C@@H]3[C@@H](O)[C@H](N)C[C@H](N)[C@H]3O[C@H]3O[C@H]4[C@@H](OCC[C@@H]4O)[C@H](O)[C@H]3N)O[C@@H]2CO)[C@H](N)[C@@H](O)[C@@H]1O	120	1920	1000	2 (≈ 3.12 µM)	4 (≈ 6.23 µM)	> 128	8 (≈ 12.5 µM)	8 (≈ 12.5 µM)	4 (≈ 6.23 µM)	231	0.12	132	1100
C[C@@H]1C[C@H](O)[C@H]2O[C@H](O[C@H]3[C@H](O[C@@H]4O[C@H](CO)[C@@H](O[C@H]5O[C@@H](CN)[C@@H](O)[C@H](O)[C@H]5N)[C@H]4O)[C@@H](O)[C@H](N)C[C@@H]3N)[C@H](N)[C@@H](O)[C@@H]2O1	34	3970	540	4 (≈ 6.1 µM)	2 (≈ 3.05 µM)	32 (≈ 48.8 µM)	4 (≈ 6.1 µM)	4 (≈ 6.1 µM)	2 (≈ 3.05 µM)	250	0.063	20	317
NC[C@@H]1O[C@H](O[C@H]2[C@@H](O)[C@H](O[C@@H]3[C@@H](O)[C@H](N)C[C@H](N)[C@H]3O[C@H]3O[C@H]4[C@@H](OCCC[C@H]4O)[C@H](O)[C@H]3N)O[C@@H]2CO)[C@H](N)[C@@H](O)[C@@H]1O	–	342	–	32 (≈ 48.8 µM)	32 (≈ 48.8 µM)	> 128	64 (≈ 97.6 µM)	32 (≈ 48.8 µM)	32 (≈ 48.8 µM)	514	1.5	545	363
NC[C@@H]1O[C@H](O[C@H]2[C@@H](O)[C@H](O[C@@H]3[C@@H](O)[C@H](N)C[C@H](N)[C@H]3O[C@H]3O[C@H]4[C@@H](OCC[C@H]4O)[C@H](O)[C@H]3N)O[C@@H]2CO)[C@H](N)[C@@H](O)[C@@H]1O	557	168	169	32 (≈ 49.9 µM)	64 (≈ 99.7 µM)	> 128	128 (≈ 199 µM)	64 (≈ 99.7 µM)	64 (≈ 99.7 µM)	554	3.3	602	182
NC[C@@H]1O[C@H](O[C@H]2[C@@H](O)[C@H](O[C@@H]3[C@@H](O)[C@H](N)C[C@H](N)[C@H]3O[C@H]3O[C@H]4[C@@H](OC[C@H]4O)[C@H](O)[C@H]3N)O[C@@H]2CO)[C@H](N)[C@@H](O)[C@@H]1O	276	655	1380	8 (≈ 12.7 µM)	8 (≈ 12.7 µM)	> 64	16 (≈ 25.5 µM)	8 (≈ 12.7 µM)	4 (≈ 6.37 µM)	131	0.2	117	585
